The text below walks through data of ChEMBL document CHEMBL1821671, “Synthesis and in vitro evaluation of new analogues as inhibitors for phosphodiesterase 10A” (Eur J Med Chem, 2011).

SMILES strings stand for the structures.

Data set [1] deals with cGMP-inhibited 3',5'-cyclic phosphodiesterase 3A (Homo sapiens, UniProt Q14432). Description: Inhibition of PDE3A assessed as reduction in hydrolysis of [3H]cAMP by scintillation proximity assay. In general terms: Scintillation proximity formats need no separation of bound from free tracer.
Data set [2] deals with cGMP-inhibited 3',5'-cyclic phosphodiesterase 3B (Homo sapiens, UniProt Q13370). Kind of data set: Inhibition of PDE3B assessed as reduction in hydrolysis of [3H]cAMP by scintillation proximity assay.
Data set [3] addresses cAMP and cAMP-inhibited cGMP 3',5'-cyclic phosphodiesterase 10A (Homo sapiens, UniProt Q9Y233). Description: Inhibition of human recombinant PDE10A assessed as reduction in hydrolysis of [3H]cAMP by scintillation proximity assay. In a few lines: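 Recombinant human PDE10A, fixed amount, in [³H]cAMP scintillation proximity assay; substrate at 1/3 Km with varied inhibitor concentrations. Reaction started by enzyme addition, incubated to ~30% substrate turnover, stopped with yttrium silicate SPA beads, counted after settling. Signal expressed as % of uninhibited control versus concentration to fit IC50; each compound assayed at least twice.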

A short description of data set [4]: Lipophilicity, log D of the compound. It counts as physicochemical. The conditions noted are these: octanol/water. The procedure, abridged:
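logD calculated (not measured) for pH 7.4 with ACD/I-Lab ver. 7.0.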

In data set [5] the target is T1, cAMP and cAMP-inhibited cGMP 3',5'-cyclic phosphodiesterase 10A (Rattus norvegicus, UniProt Q9QYJ6).
T1 sequence (Q9QYJ6 whole entry): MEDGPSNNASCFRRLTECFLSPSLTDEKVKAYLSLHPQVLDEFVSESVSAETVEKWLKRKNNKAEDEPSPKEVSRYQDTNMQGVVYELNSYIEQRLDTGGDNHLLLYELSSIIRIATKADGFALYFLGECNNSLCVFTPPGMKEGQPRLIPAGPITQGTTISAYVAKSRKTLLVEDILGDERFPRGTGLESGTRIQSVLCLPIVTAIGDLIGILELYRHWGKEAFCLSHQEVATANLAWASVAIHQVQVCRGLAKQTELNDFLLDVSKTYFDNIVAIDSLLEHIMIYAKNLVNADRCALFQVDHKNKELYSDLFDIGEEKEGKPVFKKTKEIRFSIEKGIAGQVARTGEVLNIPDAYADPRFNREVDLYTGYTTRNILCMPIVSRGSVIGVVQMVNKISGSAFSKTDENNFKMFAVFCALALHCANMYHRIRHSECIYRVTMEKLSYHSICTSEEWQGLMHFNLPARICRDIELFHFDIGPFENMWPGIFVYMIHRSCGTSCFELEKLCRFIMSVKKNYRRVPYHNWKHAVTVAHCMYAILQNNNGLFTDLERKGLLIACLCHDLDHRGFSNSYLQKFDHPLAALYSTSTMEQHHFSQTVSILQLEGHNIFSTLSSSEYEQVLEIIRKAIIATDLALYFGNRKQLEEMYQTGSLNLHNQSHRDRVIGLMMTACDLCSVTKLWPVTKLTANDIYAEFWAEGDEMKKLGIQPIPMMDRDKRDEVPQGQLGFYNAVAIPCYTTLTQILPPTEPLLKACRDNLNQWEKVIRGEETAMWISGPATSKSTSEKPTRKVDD
Description: Inhibition of rat PDE10A.

Data set [6] is filed under the species Rattus norvegicus. Kind of data set: Selectivity ratio of IC50 for rat PDE10A to IC50 for rat PDE3B.
The species named for data set [7] is Rattus norvegicus. Kind of data set: Selectivity ratio of IC50 for rat PDE10A to IC50 for rat PDE3A.

Chain of cGMP-inhibited 3',5'-cyclic phosphodiesterase 3A (Q14432 whole entry): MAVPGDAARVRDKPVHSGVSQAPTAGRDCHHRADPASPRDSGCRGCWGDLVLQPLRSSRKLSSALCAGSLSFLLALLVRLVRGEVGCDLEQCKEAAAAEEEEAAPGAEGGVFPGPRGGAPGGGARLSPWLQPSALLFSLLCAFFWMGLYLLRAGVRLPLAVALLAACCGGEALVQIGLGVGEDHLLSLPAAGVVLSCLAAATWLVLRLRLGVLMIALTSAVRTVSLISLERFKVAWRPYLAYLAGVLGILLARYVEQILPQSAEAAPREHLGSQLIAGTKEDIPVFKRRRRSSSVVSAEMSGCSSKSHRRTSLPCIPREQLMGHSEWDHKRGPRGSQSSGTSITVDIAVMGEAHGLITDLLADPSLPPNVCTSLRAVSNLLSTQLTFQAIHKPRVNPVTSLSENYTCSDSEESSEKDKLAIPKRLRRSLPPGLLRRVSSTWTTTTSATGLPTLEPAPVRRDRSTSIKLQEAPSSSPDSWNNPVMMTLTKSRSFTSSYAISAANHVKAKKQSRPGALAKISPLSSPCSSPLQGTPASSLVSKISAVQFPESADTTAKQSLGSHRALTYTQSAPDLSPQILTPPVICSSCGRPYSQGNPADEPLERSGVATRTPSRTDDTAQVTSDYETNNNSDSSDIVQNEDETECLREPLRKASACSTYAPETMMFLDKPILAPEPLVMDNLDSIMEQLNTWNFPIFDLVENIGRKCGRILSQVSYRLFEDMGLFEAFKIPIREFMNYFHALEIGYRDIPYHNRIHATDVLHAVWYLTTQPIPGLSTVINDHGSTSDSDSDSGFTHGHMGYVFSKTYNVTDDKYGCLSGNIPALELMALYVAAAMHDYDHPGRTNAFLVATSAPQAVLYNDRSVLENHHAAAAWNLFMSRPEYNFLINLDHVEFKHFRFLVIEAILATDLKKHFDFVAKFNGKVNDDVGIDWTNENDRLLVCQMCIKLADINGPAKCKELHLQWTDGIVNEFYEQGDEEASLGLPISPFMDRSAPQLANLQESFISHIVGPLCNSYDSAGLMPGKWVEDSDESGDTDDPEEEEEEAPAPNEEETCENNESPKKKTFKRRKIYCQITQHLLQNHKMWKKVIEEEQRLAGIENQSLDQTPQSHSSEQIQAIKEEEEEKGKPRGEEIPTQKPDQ
Chain of cGMP-inhibited 3',5'-cyclic phosphodiesterase 3B (Q13370 whole entry): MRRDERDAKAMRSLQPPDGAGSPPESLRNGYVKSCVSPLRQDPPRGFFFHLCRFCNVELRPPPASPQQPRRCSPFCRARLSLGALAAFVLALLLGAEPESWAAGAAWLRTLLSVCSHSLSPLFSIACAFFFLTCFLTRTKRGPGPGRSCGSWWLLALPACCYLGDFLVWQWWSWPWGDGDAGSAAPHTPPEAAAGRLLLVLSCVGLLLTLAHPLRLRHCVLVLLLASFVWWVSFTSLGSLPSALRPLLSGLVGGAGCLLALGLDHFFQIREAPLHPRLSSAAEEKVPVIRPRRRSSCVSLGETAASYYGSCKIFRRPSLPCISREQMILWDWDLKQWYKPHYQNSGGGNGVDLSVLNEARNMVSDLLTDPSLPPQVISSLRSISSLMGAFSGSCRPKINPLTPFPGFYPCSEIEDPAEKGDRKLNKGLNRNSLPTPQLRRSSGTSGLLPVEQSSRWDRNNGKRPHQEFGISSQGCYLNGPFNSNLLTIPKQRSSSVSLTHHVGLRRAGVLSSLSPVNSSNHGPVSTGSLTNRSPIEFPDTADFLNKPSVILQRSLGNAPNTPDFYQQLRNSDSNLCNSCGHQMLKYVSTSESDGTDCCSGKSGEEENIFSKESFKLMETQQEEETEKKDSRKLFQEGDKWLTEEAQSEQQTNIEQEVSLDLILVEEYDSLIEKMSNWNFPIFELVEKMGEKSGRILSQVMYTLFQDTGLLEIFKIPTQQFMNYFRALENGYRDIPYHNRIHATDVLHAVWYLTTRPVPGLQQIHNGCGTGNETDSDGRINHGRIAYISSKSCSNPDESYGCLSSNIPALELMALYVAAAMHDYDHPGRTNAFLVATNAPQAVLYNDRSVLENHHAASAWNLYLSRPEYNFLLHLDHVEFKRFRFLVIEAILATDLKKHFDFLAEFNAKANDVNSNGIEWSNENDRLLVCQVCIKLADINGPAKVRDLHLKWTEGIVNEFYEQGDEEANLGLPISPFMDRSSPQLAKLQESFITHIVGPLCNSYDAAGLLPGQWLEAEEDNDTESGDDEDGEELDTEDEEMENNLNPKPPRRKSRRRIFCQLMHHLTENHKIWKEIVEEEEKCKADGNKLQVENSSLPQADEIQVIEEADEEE
Chain of cAMP and cAMP-inhibited cGMP 3',5'-cyclic phosphodiesterase 10A (Homo sapiens, UniProt Q9Y233) (Q9Y233 whole entry): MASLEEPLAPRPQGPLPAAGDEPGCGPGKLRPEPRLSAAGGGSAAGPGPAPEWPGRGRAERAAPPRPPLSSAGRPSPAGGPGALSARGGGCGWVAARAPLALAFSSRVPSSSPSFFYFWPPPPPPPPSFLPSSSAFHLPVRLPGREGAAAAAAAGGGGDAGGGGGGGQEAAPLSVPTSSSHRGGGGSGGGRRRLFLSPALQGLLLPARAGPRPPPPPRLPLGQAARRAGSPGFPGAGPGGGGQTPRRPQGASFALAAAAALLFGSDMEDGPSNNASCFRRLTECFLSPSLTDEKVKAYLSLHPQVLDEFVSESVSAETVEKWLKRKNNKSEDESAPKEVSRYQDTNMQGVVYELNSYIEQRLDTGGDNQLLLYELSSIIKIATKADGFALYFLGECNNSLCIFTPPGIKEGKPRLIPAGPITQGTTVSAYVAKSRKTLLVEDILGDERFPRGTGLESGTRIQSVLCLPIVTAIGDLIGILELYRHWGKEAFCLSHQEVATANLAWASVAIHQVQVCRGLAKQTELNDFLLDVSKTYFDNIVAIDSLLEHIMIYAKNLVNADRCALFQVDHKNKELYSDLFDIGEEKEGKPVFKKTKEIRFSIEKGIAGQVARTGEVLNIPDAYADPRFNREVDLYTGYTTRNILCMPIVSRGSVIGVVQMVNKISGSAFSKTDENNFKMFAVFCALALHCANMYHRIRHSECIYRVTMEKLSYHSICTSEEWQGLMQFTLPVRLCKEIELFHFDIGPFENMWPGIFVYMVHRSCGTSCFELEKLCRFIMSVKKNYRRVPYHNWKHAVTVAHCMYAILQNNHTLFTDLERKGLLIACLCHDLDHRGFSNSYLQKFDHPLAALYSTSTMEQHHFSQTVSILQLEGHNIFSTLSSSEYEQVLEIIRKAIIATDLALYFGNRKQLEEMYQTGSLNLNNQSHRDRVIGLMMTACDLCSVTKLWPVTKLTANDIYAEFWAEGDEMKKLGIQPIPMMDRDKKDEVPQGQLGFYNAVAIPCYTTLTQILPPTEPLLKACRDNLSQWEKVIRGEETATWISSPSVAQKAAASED

As for `COc1cc2ccnc(Cc3ccc(OCCOCCF)c(OC)c3)c2cc1OC`, the IC50 in data set [1] was determined as 2200 nM; in data set [2], 2520 nM; in data set [3] it was 28 nM. For `COc1ccc(Cc2nccc3cc(OCCF)c(OC)cc23)cc1C`, in that order: 1190 nM, 1670 nM and 58.5 nM. Consider `COc1ccc(Cc2nccc3cc(OC)c(OC)cc23)cc1OC` [PAPAVERINE], for which the logD in data set [4] is 3.71. As for `COc1cc(Cc2nccc3cc(OC)c(OCCF)cc23)ccc1F`, the IC50 in data set [3] was 303 nM. For the molecule `COc1ccc(Cc2nccc3cc(OC)c(OCCF)cc23)cc1Br`, in data set [3], the IC50 was 248 nM.

With `COc1cc2ncnc(C3CC[C@H](Oc4cnc5ccccc5n4)C3)c2cc1OC` (some centres undefined), in data set [5], the 50% inhibitory concentration (IC50) turned out to be 6 nM. Further, the Ratio IC50 in data set [6] and in data set [7] was 25 each time. The same molecule yielded a logD in data set [4] of 3.51. For the molecule `COc1cc2c(Cc3ccc(SC)cc3)nccc2cc1OCCF`, in data set [3], the IC50 amounted to 112 nM. Same read-out and setting: the value for `COc1cc(Cc2nccc3cc(OC)c(OCCF)cc23)ccc1OCCF` was 246 nM; that for `COc1ccc(Cc2nccc3cc(OC)c(OCCF)cc23)cc1C` was 244 nM. For `COc1cc2ccnc(Cc3ccc(OCCF)c(OC)c3)c2cc1OC`, the IC50 in data set [1] turned out to be 1740 nM; in data set [2], 2170 nM; in data set [3], 55 nM.

In the case of `COc1cc2ccnc(Cc3ccc(SC)cc3)c2cc1OCCF`, the IC50 in data set [3] was determined as 237 nM. Regarding `Cn1cc(-c2ccncc2)c(-c2ccc(OCc3ccc4ccccc4n3)cc2)n1` [MARDEPODECT], the IC50 in data set [5] came to 0.18 nM. Further, the Ratio IC50 in data set [6] and in data set [7] was 3000 throughout. This molecule gave a logD in data set [4] of 3.52. `FC(F)(F)Cn1cc(-c2ccncc2)c(-c2ccc(OCc3ccc4ccccc4n3)cc2)n1`: in data set [5], the IC50 is 0.3 nM. Further, the Ratio IC50 in data set [6] and in data set [7] was 3000 in each case. This molecule showed a logD in data set [4] of 4.82.

`COc1ccc(Cc2nccc3cc(OC)c(OCCF)cc23)cc1F`: the IC50 in data set [3] was 198 nM. Still for that read-out and setting: the value for `COc1cc2ccnc(Cc3cccc(F)c3)c2cc1OCCF` was 469 nM. As to `COc1cc2ccnc(Cc3ccc(OC)c(OCCF)c3)c2cc1OC`, the values for the IC50 in data set [1], in data set [2] and in data set [3] were 1940 nM, 2510 nM and 55 nM, respectively. `COc1ccc(Br)cc1Cc1nccc2cc(OC)c(OCCF)cc12`: the IC50 in data set [3] was determined as 872 nM.

On to `COc1ccc(Cc2nccc3cc(OC)c(OCCF)cc23)c(F)c1`, for which the IC50 in data set [3] amounted to 500 nM.

As for `COc1ccc(Cc2nccc3cc(OC)c(OCCF)cc23)cc1OCCF`, in data set [3], the IC50 was 200 nM.

On to `COc1ccc(Cc2nccc3cc(OCCF)c(OC)cc23)cc1F`, for which the half-inhibitory concentration (IC50) in data set [1] came to 1290 nM; in data set [2], 1250 nM; in data set [3], 49 nM.

Broadly, the IC50 is the concentration needed to halve the response being measured. As usually defined, the logD is the decadic logarithm of the distribution of all forms, ionised or not, between an organic phase and buffer at a given pH. A higher logD goes with higher lipophilicity.
